In ChEMBL document CHEMBL1145965, “4-Substituted 4-hydroxycyclohexa-2,5-dien-1-ones with selective activities against colon and renal cancer cell lines” (J Med Chem, 2003):

How the values were obtained:
[1] = tested on: Panel NCI-60 (60 carcinoma cell lines); assay: In vitro mean growth lethal concentration in renal subpanel against 60-cell panel; format: functional; details: Homo sapiens, read-out: Mean LC50
CCRF-CEM = assay: Concentration of compound that cause 50% cytotoxicity of CCRF-CEM leukemia cell line; format: functional; details: Homo sapiens, read-out: Log LC50 (the source's name) (converted)
Procedure, shortened: (§1)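 NCI 60-cell-line panel screen. Each line was seeded in 96-well plates at a density set by its growth characteristics and incubated drug-free for 24 h. Test agents were then added at five 10-fold dilutions, with a top concentration of 100 μM.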

SK-MEL-5 = assay: Concentration of compound that cause 50% cytotoxicity of SK-MEL-5 melanoma cell line; format: functional; details: Homo sapiens, read-out: Log LC50 (the source's name) (converted); procedure, shortened: as §1
KM12 = assay: Concentration of compound that cause 50% cytotoxicity of KM12 colon cancer cell line; format: functional; details: Homo sapiens, read-out: Log LC50 (the source's name) (converted); procedure, shortened: as §1
MDA-MB-231 = assay: Concentration of compound that cause 50% cytotoxicity of MDA-MB-231/ATCC breast cancer cell line; format: functional; details: Homo sapiens, read-out: Log LC50 (the source's name) (converted); procedure, shortened: as §1
NCI/ADR-RES = assay: Concentration of compound that cause 50% cytotoxicity of NCI/ADR-RES breast cancer cell line; format: functional; details: Homo sapiens, read-out: LC50 (the source's name); procedure, shortened: as §1
OVCAR-5 = assay: Concentration of compound that cause 50% cytotoxicity of OVCAR-5 ovarian cancer cell line; format: functional; details: Homo sapiens, read-out: Log LC50 (the source's name) (converted); procedure, shortened: as §1
MDA-MB-435 = assay: Concentration of compound that cause 50% cytotoxicity of MDA-MB-435 breast cancer cell line; format: functional; details: Homo sapiens, read-out: Log LC50 (the source's name) (converted); procedure, shortened: as §1
M14 = assay: Concentration of compound that cause 50% cytotoxicity of M14 melanoma cell line; format: functional; details: Homo sapiens, read-out: Log LC50 (the source's name) (converted); procedure, shortened: as §1
Malme-3M = assay: Concentration of compound that cause 50% cytotoxicity of MALME -3M melanoma cell line; format: functional; details: Homo sapiens, read-out: Log LC50 (the source's name) (converted); procedure, shortened: as §1
HT-29 = assay: Concentration of compound that cause 50% cytotoxicity of HT-29 colon cancer cell line; format: functional; details: Homo sapiens, read-out: Log LC50 (the source's name) (converted); procedure, shortened: as §1
Hs-578T = assay: Concentration of compound that cause 50% cytotoxicity of Hs 578.T breast cancer cell line; format: functional; details: Homo sapiens, read-out: LC50 (the source's name); procedure, shortened: as §1
SK-MEL-2 = assay: Concentration of compound that cause 50% cytotoxicity of SK-MEL-2 melanoma cell line; format: functional; details: Homo sapiens, read-out: Log LC50 (the source's name) (converted); procedure, shortened: as §1
UACC-62 = assay: Concentration of compound that cause 50% cytotoxicity of UACC-62 melanoma cell line; format: functional; details: Homo sapiens, read-out: Log LC50 (the source's name) (converted)
RXF 393 = assay: Concentration of compound that cause 50% cytotoxicity of RXF393 renal cancer cell line; format: functional; details: Homo sapiens, read-out: Log LC50 (the source's name) (converted); procedure, shortened: as §1
NCI-H460 = assay: Concentration of compound that cause 50% cytotoxicity of NCI-H460 non small cell lung cancer cell line; format: functional; details: Homo sapiens, read-out: Log LC50 (the source's name) (converted); procedure, shortened: as §1
SK-OV-3 = assay: Concentration of compound that cause 50% cytotoxicity of SK-OV-3 ovarian cancer cell line; format: functional; details: Homo sapiens, read-out: Log LC50 (the source's name) (converted); procedure, shortened: as §1
A498 = assay: Concentration of compound that cause 50% cytotoxicity of A498 renal cancer cell line; format: functional; details: Homo sapiens, read-out: Log LC50 (the source's name) (converted); procedure, shortened: as §1
SR = assay: Concentration of compound that cause 50% cytotoxicity of SR leukemia cell line; format: functional; details: Homo sapiens, read-out: LC50 (the source's name); procedure, shortened: as §1
NCI-H23 = assay: Concentration of compound that cause 50% cytotoxicity of NCI-H23 non small cell lung cancer cell line; format: functional; details: Homo sapiens, read-out: Log LC50 (the source's name) (converted); procedure, shortened: as §1
SF-268 = assay: Concentration of compound that cause 50% cytotoxicity of SF-268 CNS cancer cell line; format: functional; details: Homo sapiens, read-out: Log LC50 (the source's name) (converted); procedure, shortened: as §1
[2] = Inhibitory activity against MDA-468 mammary carcinoma cell line; format: functional, cell-based, Homo sapiens; details: mda-mb-468
Procedure, shortened: (§2)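 Cells grown in RPMI 1640 with 2 mM L-glutamine and 10% fetal calf serum, 37 °C, 5% CO2. Seeded at 5 × 10³ per well, 24 h adherence, then drug 0.1 nM–100 μM final (n = 8; DMSO stocks, dilutions in medium) for 72 h.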

HCT-116 [3] = assay: In vitro lethal concentration against most sensitive colon HCT116 cell line; format: functional; details: Homo sapiens, read-out: LC50 (the source's name)
OVCAR-4 = assay: Concentration of compound that cause 50% cytotoxicity of OVCAR-4 ovarian cancer cell line; format: functional; details: Homo sapiens, read-out: Log LC50 (the source's name) (converted); procedure, shortened: as §1
A549 = assay: Inhibitory activity against A549 lung adenocarcinoma cell line; format: functional, cell-based; details: Homo sapiens; procedure, shortened: as §2
IGROV-1 = assay: Concentration of compound that cause 50% cytotoxicity of IGROV1 ovarian cancer cell line; format: functional; details: Homo sapiens, read-out: Log LC50 (the source's name) (converted); procedure, shortened: as §1
HCC 2998 = assay: Concentration of compound that cause 50% cytotoxicity of HCC2998 colon cancer cell line; format: functional; details: Homo sapiens, read-out: Log LC50 (the source's name) (converted); procedure, shortened: as §1
SW-620 = assay: Concentration of compound that cause 50% cytotoxicity of SW-620 colon cancer cell line; format: functional; details: Homo sapiens, read-out: LC50 (the source's name); procedure, shortened: as §1
SN12C = assay: Concentration of compound that cause 50% cytotoxicity of SN12C renal cancer cell line; format: functional; details: Homo sapiens, read-out: Log LC50 (the source's name) (converted); procedure, shortened: as §1
HCT-116 [4] = assay: Concentration of compound that cause 50% cytotoxicity of HCT116 colon cancer cell line; format: functional; details: Homo sapiens, read-out: Log LC50 (the source's name) (converted); procedure, shortened: as §1
K562 = assay: Concentration of compound that cause 50% cytotoxicity of K-562 leukemia cell line; format: functional; details: Homo sapiens, read-out: LC50 (the source's name); procedure, shortened: as §1
[5] = tested on: Panel NCI-60 (60 carcinoma cell lines); assay: In vitro mean growth inhibitory activity against 60-cell panel; format: functional; details: Homo sapiens

SMILES: O=C1C=CC(O)(c2nc3ccccc3s2)C=C1
- CC50 [1]: 1.57 µM
- CC50 (CCRF-CEM): 2.57 µM
- CC50 (SK-MEL-5): 24 µM
- CC50 (KM12): 4.37 µM
- CC50 (MDA-MB-231): 5.75 µM
- CC50 (NCI/ADR-RES): > 4 µM
- CC50 (OVCAR-5): 1.86 µM
- CC50 (MDA-MB-435): 1.51 µM
- CC50 (M14): 5.25 µM
- CC50 (Malme-3M): 2.34 µM
- CC50 (HT-29): 0.692 µM
- CC50 (Hs-578T): > 4 µM
- CC50 (SK-MEL-2): 7.08 µM
- CC50 (UACC-62): 5.75 µM
- CC50 (RXF 393): 0.575 µM
- CC50 (NCI-H460): 44.7 µM
- CC50 (SK-OV-3): 38 µM
- CC50 (A498): 8.51 µM
- CC50 (SR): > 4 µM
- CC50 (NCI-H23): 5.13 µM
- CC50 (SF-268): 6.31 µM
- IC50 [2]: 0.79 µM
- CC50 (HCT-116 [3]): 0.43 µM
- CC50 (OVCAR-4): 3.8 µM
- IC50 (A549): 2.35 µM
- CC50 (IGROV-1): 5.37 µM
- CC50 (HCC 2998): 0.977 µM
- CC50 (SW-620): > 4 µM
- CC50 (SN12C): 1.45 µM
- CC50 (HCT-116 [4]): 0.468 µM
- CC50 (K562): > 4 µM
- GI50 [5]: 0.23 µM
